Assay results as given in ChEMBL document CHEMBL4138193, “Novel indole and triazole based hybrid molecules exhibit potent anti-adipogenic and antidyslipidemic activity by activating Wnt3a/β-catenin pathway” (Eur J Med Chem, 2018).
Activity calls are given as the source filed them.

Assays:
Syrian golden hamster [1] = assay: Induction of reverse cholestrol transport in high fat diet-induced dyslipidemia Syrian Golden hamster model assessed as decrease in CETP mRNA expression in liver at 100 mg/kg, po administered for 1 week by qRT-PCR analysis; assay type: functional, organism-based; conditions: Mesocricetus auratus
3T3-L1 [2] = assay: Cell cycle arrest in mouse 3T3L1 cells assessed as reduction in accumulation at S phase at 10 to 20 uM after 16 hrs by propidium iodide-staining based flow cytometry; assay type: functional
Procedure, shortened: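 Confluent 3T3-L1 preadipocytes given differentiation medium (0.5 mM IBMX, 5 µg/ml insulin, 250 nM dexamethasone) with 10 or 20 µM for 16 and 24 hr. Cells trypsinized, fixed in ice-cold 70% ethanol for 2 hr, stained with propidium iodide (40 µg/ml in RNase A buffer, 30 min, room temperature). Flow cytometry gave the fractions in G1, S and G2/M; three independent experiments.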

Mus musculus [3] = organism: Mus musculus; assay: Activation of Wnt3a/beta-catenin in mouse 3T3L1 cells assessed as down-regulation of cyclinD expression at 20 uM after 16 to 24 hrs by Western blot analysis; assay type: cell-based
Procedure, shortened: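 3T3-L1 cells given MDI differentiation media (0.5 mM IBMX, 5 µg/ml insulin, 250 nM dexamethasone) with or without 20 µM compound. Proteins isolated at 16 and 24 h and probed by Western blot for CDK2, CDK4, CDK6, cyclin D1 and D3. Densitometry normalized to actin, n=3, mean ± SD, Student t test.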

3T3-L1 [4] = assay: Induction of Wnt5a mRNA expression in mouse 3T3L1 cells at 20 uM by qRT-PCR analysis; assay type: functional, cell-based
Procedure, shortened: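 3T3-L1 cells induced with MDI differentiation medium with or without 20 µM. RNA isolated with TRIzol and 500 ng reverse-transcribed to cDNA for real-time PCR. n=3 with triplicates, mean ± SD; one-way ANOVA with Bonferroni post-test.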

Mus musculus [5] = organism: Mus musculus; assay: Activation of Wnt3a/beta-catenin in mouse 3T3L1 cells assessed as induction of TCF1 expression at 20 uM after 16 to 24 hrs by Western blot analysis; assay type: cell-based
Mus musculus [6] = organism: Mus musculus; assay: Activation of Wnt3a/beta-catenin in mouse 3T3L1 cells assessed as down-regulation of CDK2 expression at 20 uM after 16 to 24 hrs in presence of FH353 by Western blot analysis; assay type: cell-based
Procedure, shortened: (§1)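 Confluent 3T3-L1 cells given differentiation media (IBMX/insulin/dexamethasone) with 20 µM compound, with or without the β-catenin/TCF inhibitor FH353 (10 µM). Proteins isolated at 16 and 24 h and Western blotted after SDS-PAGE and nitrocellulose transfer. Blocking in 5% milk/TBS-T, primary antibody overnight at 4 °C, chemiluminescent detection, β-actin control, three independent experiments.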

Syrian golden hamster [7] = assay: Anti-dyslipidemic activity in high fat diet-induced dyslipidemia Syrian Golden hamster model assessed as reduction in serum triglycerides levels at 100 mg/kg, po administered for 1 week followed by overnight fasting post last dose by clinical bio-analyzer analysis; assay type: functional, organism-based; conditions: Mesocricetus auratus
Procedure, shortened: (§2)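 Male Syrian Golden hamsters (8-10 weeks, 100-120 g), 4 per group, given 45% kCal high fat diet for 4 days, then HFD plus oral dosing in 0.5% w/v NaCMC for one week. After an overnight fast, blood was taken from the retro-orbital plexus under anesthesia and serum was analysed on a clinical bio-analyzer. Mean ± SEM; one-way ANOVA with Bonferroni post-test.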

Syrian golden hamster [8] = assay: Anti-dyslipidemic activity in high fat diet-induced dyslipidemia Syrian Golden hamster model assessed as reduction in serum total cholesterol levels at 100 mg/kg, po administered for 1 week followed by overnight fasting post last dose by clinical bio-analyzer analysis; assay type: functional, organism-based; conditions: Mesocricetus auratus; procedure, shortened: as §2
Syrian golden hamster [9] = assay: Anti-dyslipidemic activity in high fat diet-induced dyslipidemia Syrian Golden hamster model assessed as decrease in serum ALT levels at 100 mg/kg, po administered for 1 week followed by overnight fasting post last dose by clinical bio-analyzer analysis; assay type: functional, organism-based; conditions: Mesocricetus auratus
Procedure, shortened: (§3)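 Male Syrian golden hamsters (8–10 wk, 100–120 g), 4 per group, given 45% kcal HFD for 4 days, then 100 mg/kg p.o. in 0.5% NaCMC daily for one week alongside HFD. Blood taken from retro-orbital plexus after overnight fast. TG, HDL, LDL, ALT, AST measured on a clinical bio-analyzer and NEFA by kit. Mean ± SEM, one-way ANOVA with Bonferroni.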

Syrian golden hamster [10] = assay: Anti-atherosclerotic activity in high fat diet-induced dyslipidemia Syrian Golden hamster model assessed as reduction in atherogenic index by measuring serum triglycerides to HDL ratio at 100 mg/kg, po administered for 1 week followed by overnight fasting post last dose by clinical bio-analyzer analysis; assay type: functional, organism-based; conditions: Mesocricetus auratus; procedure, shortened: as §3
Syrian golden hamster [11] = assay: Anti-adipogenic activity in high fat diet-induced dyslipidemia Syrian Golden hamster model assessed as increase in beta-catenin levels in eWAT at 100 mg/kg, po administered for 1 week by Western blot analysis; assay type: functional, organism-based; conditions: Mesocricetus auratus
Procedure, shortened: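 Male Syrian golden hamsters (8–10 wk, 100–120 g) fed 45% kcal HFD for 4 days, then dosed orally at 100 mg/kg in 0.5% NaCMC for one week, n=4 per group. Fenofibrate 100 mg/kg p.o. used as positive control. Epididymal WAT proteins Western blotted, three independent experiments.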

Syrian golden hamster [12] = assay: Induction of reverse cholestrol transport in high fat diet-induced dyslipidemia Syrian Golden hamster model assessed as increase in HNF1alpha mRNA expression in liver at 100 mg/kg, po administered for 1 week by qRT-PCR analysis; assay type: functional, organism-based; conditions: Mesocricetus auratus
Syrian golden hamster [13] = assay: Induction of reverse cholestrol transport in high fat diet-induced dyslipidemia Syrian Golden hamster model assessed as reduction in hepatic lipid vacuoles hypertrophy at 100 mg/kg, po administered for 1 week by H and E staining based assay; assay type: functional, organism-based; conditions: Mesocricetus auratus
C3H 10T1/2 = assay: Anti-adipogenic activity in mouse C3H10T1/2 cells assessed as reduction in lipid accumulation at early differentiation stage at 20 uM measured up to 3 days by Oil Red O absorbance method; assay type: functional, cell-based
Procedure, shortened: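 3T3-L1 or C3H10T1/2 cells given 20 µM compound with differentiation media for different time periods. Oil red O stain extracted from accumulated lipid with isopropanol and absorbance read at 492 nm. n=3, mean ± SD, Student t test against MDI+ group.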

Mus musculus [14] = organism: Mus musculus; assay: Activation of Wnt3a/beta-catenin in differentiated mouse 3T3L1 cells assessed as down-regulation of AP2 protein expression at 20 uM after 16 to 24 hrs by Western blot analysis
Procedure, shortened: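 3T3-L1 preadipocytes grown to confluence in high-glucose DMEM/10% FBS, then given differentiation media (0.5 mM IBMX, 5 µg/ml insulin, 250 nM dexamethasone) with or without 20 µM compound. Protein isolated at set time points, lysed with protease/phosphatase inhibitors, BCA-quantified, resolved by 8–12% SDS-PAGE, immunoblotted with ECL detection. β-actin loading control, densitometry normalized to actin, n=3.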

Mus musculus [15] = organism: Mus musculus; assay: Activation of Wnt3a/beta-catenin in differentiated mouse 3T3L1 cells assessed as upregulation of phosphorylated beta-catenin expression at 20 uM after 16 to 24 hrs in presence of beta-catenin/TCF complex inhibitor FH353 by Western blot analysis; procedure, shortened: as §1
Mus musculus [16] = organism: Mus musculus; assay: Activation of Wnt3a/beta-catenin in mouse 3T3L1 cells assessed as down-regulation of AP2 expression at 20 uM after 2 to 6 days in presence of FH353 by Western blot analysis

Measured: Activity

Cc1ccc(S(=O)(=O)N(Cc2cn(Cc3cccc(F)c3F)nn2)Cc2cn(S(=O)(=O)c3ccc(C)cc3)c3ccccc23)cc1
inactive: 3T3-L1 [4] | Mus musculus [6] | Mus musculus [15] | Mus musculus [16]
active: all other assays above
